Rows were chosen to be rich in hits. Some 1.4% of all compounds tested hit in one or more screens of this group.
HTR5A ag: HTR5A agonism, opioid heterodimer counter-screen. actives 0.61% (n = 340,000). activation, % at 9.3 µM. HTR5A agonist assay, luminescence, cell-based; in the data active = activation mostly above about 9.5%, no sharp cut-off; inactive = mostly below about 7.6%
OPRM1-OPRD1 ag: OPRM1-OPRD1 heterodimerization agonism; P35372+P41143; cells, luminescence; activation, % at 9.3 µM; actives 0.3% (n = 340,000); AID 504326
Target sequence (P35372 whole entry, looked up): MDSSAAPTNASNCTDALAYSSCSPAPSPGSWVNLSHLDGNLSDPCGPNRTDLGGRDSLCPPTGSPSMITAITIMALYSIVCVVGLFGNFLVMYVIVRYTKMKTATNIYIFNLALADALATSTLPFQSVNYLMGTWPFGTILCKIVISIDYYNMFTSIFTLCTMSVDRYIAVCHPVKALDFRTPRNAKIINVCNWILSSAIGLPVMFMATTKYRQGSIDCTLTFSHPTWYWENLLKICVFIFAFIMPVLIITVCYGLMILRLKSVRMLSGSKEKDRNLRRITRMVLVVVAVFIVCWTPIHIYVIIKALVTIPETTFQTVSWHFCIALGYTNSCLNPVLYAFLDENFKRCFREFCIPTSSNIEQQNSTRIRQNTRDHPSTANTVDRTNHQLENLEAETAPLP
Target sequence (P41143 whole entry, looked up): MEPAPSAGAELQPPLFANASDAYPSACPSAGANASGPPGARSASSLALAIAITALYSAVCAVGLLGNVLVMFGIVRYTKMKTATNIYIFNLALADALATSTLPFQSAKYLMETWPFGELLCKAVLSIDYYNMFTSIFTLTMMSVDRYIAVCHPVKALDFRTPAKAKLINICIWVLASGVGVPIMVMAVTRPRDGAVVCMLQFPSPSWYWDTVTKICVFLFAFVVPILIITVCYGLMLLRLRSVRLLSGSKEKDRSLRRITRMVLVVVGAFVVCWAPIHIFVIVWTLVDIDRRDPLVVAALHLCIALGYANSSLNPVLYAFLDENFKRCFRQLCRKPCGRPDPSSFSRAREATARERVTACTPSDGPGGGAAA
HTR5A inv ctr: HTR5A inverse agonism, opioid heterodimer counter-screen; P47898; HTR5A cell line, luminescence; inhibition, % at 9.3 µM; actives 0.083% (n = 340,000); in the data active = inhibition mostly above about 23%, no sharp cut-off; inactive = mostly below about 18%
Hep lipid drop: modulators of hepatic lipid droplet formation | AID 1656 | AML12 mouse hepatocytes, oleate lipid droplets, BODIPY imaging | actives 0.4% (n = 240,000) | inhibition, % at 6.5 µM;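 active = lipid droplet intensity inhibited by at least 50%, with more than 500 cells counted; inconclusive = wells with under 300 cells, treated as cytotoxic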
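Material: mouse AML12 hepatocyte cell line, fixed after treatment; Timing: compound with oleate, overnight; Technique: high-content imaging of BODIPY-stained droplets and DAPI nuclei; Probe or stimulus: oleate, 100 µM final; Dosing: compound at 6.5 µM only.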
OPRM1-OPRD1 inv: inverse agonist of human OPRM1-OPRD1 heterodimerization; P35372+P41143; cell-based MOR-DOR heterodimer luminescence, inverse agonism; inhibition, % at 9.3 µM; actives 0.21% (n = 340,000); in the data active = inhibition above about 22%, passing the limit was not always enough
Lipid drop inh: hepatic lipid droplet formation inhibition, confirmed; shares compounds with Hep lipid drop; AML12 mouse hepatocytes, BODIPY lipid droplet imaging; droplets induced with 100 µM oleic acid; inhibition, % at 5.2 µM; actives 65% (n = 870);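 active = inhibition of lipid droplet metric at least 50%, with more than 300 cells in each of four replicates; inconclusive = wells under 300 cells, flagged as toxic or low count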
AML12 tox img: toxic to AML12 mouse hepatocytes in counter-screen; actives 3% (n = 870); DAPI nuclear morphology cytotoxicity imaging; active compounds read high; cells fed 100 µM oleate overnight; z-score at 5 µM; shares compounds with Hep lipid drop; in the data active = z-score above about 6.3;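 also: compound exposure lasted overnight at 37 °C before fixation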
AML12 tox ATP: confirmation of cytotoxicity in AML12 mouse hepatocytes; AML12 mouse hepatocyte viability, ATP luminescence; cells loaded with 100 µM oleic acid; shares compounds with Hep lipid drop; cytotoxicity, % at 50 µM; 530 tested, under 10 active; AID 463219;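 active = cytotoxicity above 50% in each of four replicates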;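 also: compound exposure lasted overnight at 37 °C before the ATP read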
MOR-DOR ag conf: OPRM1-OPRD1 heterodimer agonism, confirmation. cells, MOR-DOR heterodimerization, luminescence complementation. shares compounds with OPRM1-OPRD1 ag. actives 45% (n = 830). activation, % at 9.3 µM
HTR5A ag ctr2: counter-screen for OPRM1-OPRD1 agonists: human HTR5A agonism; HTR5A agonist counterscreen, cell luminescence; shares compounds with OPRM1-OPRD1 ag; actives 8% (n = 830); AID 504905; activation, % at 9.3 µM; in the data active = activation above about 17%
Hits are given with their value; . = inactive; ? = inconclusive; / = not tested or not shown. Rule as the data show it, unless noted: active = activation above about 18%; inactive = the rest.

SMILES | HTR5A ag | OPRM1-OPRD1 ag | HTR5A inv ctr | Hep lipid drop | OPRM1-OPRD1 inv | Lipid drop inh | AML12 tox img | others
NC(=O)c1ccc(NC(=O)COc2ccc(-n3cnnn3)cc2)cc1 | . | . | . | / | . | / | /
CC(C)c1ccc(OCCCCCN2CCOCC2)cc1 | . | . | . | . | . | / | /
Cc1ccc(C(=O)Nc2ccc(N3CCN(C(=O)c4ccco4)CC3)cc2)c(Cl)c1 | . | . | . | . | . | / | /
CSc1ccc(CN2CCN(C3CCCC3)C(CCO)C2)cc1 (stereo not given) | . | . | . | 55 | . | . | .
O=C(C[n+]1ccccc1)N/N=C/c1cc(Br)ccc1F | . | . | . | / | . | / | /
CCCCCn1c(N)c(-c2nc3ccccc3s2)c2c([N+](=O)[O-])nn(CC)c(=O)c21 | . | . | . | 72 | . | 73 | . | AML12 tox ATP=.
COc1cc(CNC(=O)c2cccc(COc3ccc(Cl)cc3)c2)cc(OC)c1 | . | . | . | 57 | . | 92 | . | AML12 tox ATP=.
CC(=O)Nc1ccc(/C=N/NS(=O)(=O)c2cc(C)ccc2C)cc1 | . | . | . | . | . | / | /
CCOC(=O)c1ccc(NC(=O)CSc2nnc(-c3cccs3)n2CC)cc1 | . | . | . | . | . | / | /
O=C(O)CCCC(=O)Nc1ccc(Br)cc1C(=O)O | . | . | . | 52 | . | . | .
O=C(CCC(=O)OCc1ccc([N+](=O)[O-])cc1)Nc1ccccc1Cl | . | . | . | . | . | / | /
Cc1cccc(NC(=O)c2nc[nH]c2C(=O)NCC(=O)OC(C)(C)C)c1 | . | . | . | 52 | . | . | .
O=C(Cc1ccc(Cl)c(Cl)c1)NNC(=S)NCC1CCCO1 (stereo not given) | . | . | . | . | . | / | /
Cc1ccc(C(=O)CC2(O)C(=O)N(CCc3ccccc3)c3ccc(Br)cc32)o1 (stereo not given) | . | . | . | 53 | . | 83 | . | AML12 tox ATP=.
CCCCOc1ccc(C(C)NC(=O)CCS(=O)(=O)Cc2ccc(C)cc2)cc1 (stereo not given) | . | . | . | 52 | . | 103 | .
Cc1ccc(NC(=O)CCC(=O)OCC(=O)c2ccc(Oc3ccc([N+](=O)[O-])cc3)cc2)cc1 | . | . | . | . | . | / | /
Cc1onc(-c2ccccc2)c1C(=O)N(Cc1ccco1)Cc1cccs1 | . | . | . | . | . | / | /
CC(C)(C)CC(C)(C)SSc1n[nH]c(=S)s1 | . | . | . | / | . | / | /
COc1ccccc1NC(=O)C(C)OC(=O)c1nc2nc(C)cc(C)n2n1 (stereo not given) | . | . | . | / | . | / | /
O=C(CCN=C1NS(=O)(=O)c2ccccc21)Nc1ccc(Cl)cc1F | . | . | . | / | . | / | /
CCN(CC)S(=O)(=O)c1cc(NC(=O)C2CC(=O)N(Cc3ccccc3)C2)ccc1Cl (stereo not given) | . | . | . | / | . | / | /
CCC(Oc1ccccc1)C(=O)OCC(=O)Nc1sccc1C(N)=O (stereo not given) | . | . | . | / | . | / | /
COc1ccc2nc(N=Nc3ccc(O)c4ccccc34)sc2c1 | . | . | . | 71 | . | 105 | .
O=C(CNC(=O)c1ccc(Br)o1)NNC(=O)COc1ccccc1Cl | . | . | . | / | . | / | /
COc1cc2c(cc1NC(=O)CSc1nc3ccc(C)cc3[nH]1)oc1ccccc12 | / | / | / | 52 | / | 99 | .
SMILES | HTR5A ag | OPRM1-OPRD1 ag | HTR5A inv ctr | Hep lipid drop | OPRM1-OPRD1 inv | Lipid drop inh | AML12 tox img | others
CCc1cc(SC#N)cc(CC)c1NC(=O)CCl | . | . | . | 81 | . | 79 | . | AML12 tox ATP=.
CCCCn1c(N)c(-c2nc3ccccc3s2)c2c([N+](=O)[O-])nn(CC)c(=O)c21 | . | . | . | 69 | . | 78 | . | AML12 tox ATP=.
CN(C)S(=O)(=O)c1ccc(Cl)c(NC(=O)COC(=O)CNS(=O)(=O)c2c(F)cccc2F)c1 | . | . | . | / | . | / | /
CCCOc1ccc(-c2csc(NC(=O)CN3C(=O)CCC3=O)n2)cc1 | . | . | . | 95 | . | 109 | .
C#CC(=O)N(c1ccc(OC)c(OC)c1)C(C(=O)NC1CCCC1)c1cccs1 (stereo not given) | . | 39 | . | 110 | . | ? | 35 | MOR-DOR ag conf=19;HTR5A ag ctr2=21
Cc1cccc(N(Cc2cc(=O)[nH]c3ccccc23)C(=O)CCl)c1 | . | . | . | 55 | . | 80 | .
CCc1ccc(NC(=O)CSc2nnc(C)c(=O)n2N)cc1 | . | . | . | 58 | . | 89 | . | AML12 tox ATP=.
Cc1oc(-c2ccc(Cl)cc2)nc1CN1CCC(C(=O)NCC2CCCO2)CC1 (stereo not given) | . | . | . | . | . | / | /
Cc1c(O)ccc(/C=N/Nc2nc(-c3cccnc3)nc3ccccc23)c1O | . | . | . | 52 | . | 81 | 11
Cc1ccc(Cl)cc1NC(=O)Nc1cccs1 | . | . | . | . | . | / | /
CCCCCCn1c(SCC(=O)Nc2cc(C)on2)nc2ccccc2c1=O | . | 21 | . | 68 | . | 97 | . | AML12 tox ATP=.;MOR-DOR ag conf=26;HTR5A ag ctr2=17
COc1cc(C(CCN2CCCC2)c2c(OC)cc(OC)c3c(-c4ccccc4)cc(=O)oc23)cc(OC)c1OC (stereo not given) | . | . | . | . | . | / | /
COc1ccc(/C=C\C(=O)NCc2ccc3[nH]c(C)cc3c2)cc1OC | . | . | . | 74 | . | 96 | . | AML12 tox ATP=.
COc1cc(C(=O)NCCc2ccc(S(N)(=O)=O)cc2)ccc1OCc1c(C)noc1C | . | . | . | / | . | / | /
O=C(Nc1cccc(S(=O)(=O)N2CCOCC2)c1)c1ccc(Cl)c([N+](=O)[O-])c1 | . | . | . | 61 | . | . | .
O=C(NCCCc1ccccn1)C1CCC(=O)N(Cc2cccc(F)c2)C1 (stereo not given) | . | . | . | . | . | / | /
COc1cc(N/N=C(\C)c2ccc(O)c(C)c2)nc(-c2ccccc2)n1 | . | . | . | . | . | / | /
CC(CCc1ccccc1)NC(=O)COC(=O)c1ccccc1O (stereo not given) | . | . | . | . | . | / | /
Cc1c(C)c(C)c(C(=O)c2ccc(NC(=O)c3ccccc3C(=O)O)cc2)c(C)c1C | . | . | . | / | . | / | /
CCOC(=O)n1cc(-c2cnc(CNC(=O)C(C)(c3ccccc3)c3ccccc3)o2)c2ccccc21 | / | / | / | 59 | / | 90 | .
CCOc1cc(N2CCOCC2)c(OCC)cc1NC(=O)COC(=O)c1cccc2ccccc12 | . | . | . | 55 | . | 101 | .
CCOc1ccc(CN(C(=O)c2oc3cc(C)ccc3c2C)C2CCS(=O)(=O)C2)cc1 (stereo not given) | . | . | . | / | . | / | /
